Data taken from ChEMBL document CHEMBL4689842, “EUbOPEN Chemogenomics Library wave 1” (2021).

What was measured:
Format in all cases: toxicity, cell-based
U2OS [1] = assay: Multiplex assay against U2OS; details: human
In short: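 Cells were classed with CellPathfinder machine-learning gating, first as Hoechst high-intensity objects or normal cells, then (normal cells) as healthy, pyknosed or fragmented nuclei, and finally (pyknosed cells) as mitotic or apoptotic. Staining of live cells at seeding used Hoechst33342, BioTracker Green Microtubule Cytoskeleton Dye, MitoTracker Red and Annexin V Alexa Fluor 680, with imaging on a CQ1 microscope at 37°C and 5% CO2 after compound addition. Tubulin, mitochondrial-mass and membrane-permeability phenotypes are per cents of healthy-nucleus cells.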

HEK-293T = assay: Incucyte cell viability with HEK293T; details: human, 10 µM, compound concentration 10 uM; note: filed as whole numbers so only -1 and 0 and 1 occur
U2OS [2] = assay: Incucyte cell viability with U2OS; details: human, 10 µM, compound concentration 10 uM; note: filed as whole numbers so only -1 and 0 and 1 occur
[3] = 12 h, 1 µM, compound concentration 1 uM, replicate 1
[4] = 12 h, 1 µM, compound concentration 1 uM, replicate 2
[5] = 12 h, 10 µM, compound concentration 10 uM, replicate 1
[6] = 12 h, 10 µM, compound concentration 10 uM, replicate 2
[7] = 24 h, 1 µM, compound concentration 1 uM, replicate 1
[8] = 24 h, 1 µM, compound concentration 1 uM, replicate 2
[9] = 24 h, 10 µM, compound concentration 10 uM, replicate 1
[10] = 24 h, 10 µM, compound concentration 10 uM, replicate 2
[11] = 6 h, replicate number 1, timepoint 6 hours
[12] = 12 h, replicate number 1, timepoint 12 hours
[13] = 18 h, replicate number 1, timepoint 18 hours
[14] = 24 h, replicate number 1, timepoint 24 hours

Compound: Cl.Cl.NC1(c2ccc(-c3nc4ccn5c(=O)[nH]nc5c4cc3-c3ccccc3)cc2)CCC1
- Population Apoptotic (%) (U2OS [1]; [3]): 53%
- Population Fragmented Nuclei (%) (U2OS [1]; [3]): 11%
- Population Healthy Nuclei (%) (U2OS [1]; [3]): 81%
- Population Hoechst High Intensity Objects (%) (U2OS [1]; [3]): 1%
- Population Membrane Permeable-Phenotype (%) (U2OS [1]; [3]): 20%
- Population Mitochondria Different-Phenotype (%) (U2OS [1]; [3]): 13%
- Population Mitotic Cells (%) (U2OS [1]; [3]): 46%
- Population Normal (%) (U2OS [1]; [3]): 98%
- Population Pyknosed Nuclei (%) (U2OS [1]; [3]): 6%
- Population Tubulin-Different-Phenotype (%) (U2OS [1]; [3]): 14%
- Total Cell Count (U2OS [1]; [3]): 154
- Population Apoptotic (%) (U2OS [1]; [4]): 50%
- Population Fragmented Nuclei (%) (U2OS [1]; [4]): 17%
- Population Healthy Nuclei (%) (U2OS [1]; [4]): 77%
- Population Hoechst High Intensity Objects (%) (U2OS [1]; [4]): 12%
- Population Membrane Permeable-Phenotype (%) (U2OS [1]; [4]): 10%
- Population Mitochondria Different-Phenotype (%) (U2OS [1]; [4]): 17%
- Population Mitotic Cells (%) (U2OS [1]; [4]): 50%
- Population Normal (%) (U2OS [1]; [4]): 87%
- Population Pyknosed Nuclei (%) (U2OS [1]; [4]): 4%
- Population Tubulin-Different-Phenotype (%) (U2OS [1]; [4]): 19%
- Total Cell Count (U2OS [1]; [4]): 116
- Population Apoptotic (%) (U2OS [1]; [5]): 22%
- Population Fragmented Nuclei (%) (U2OS [1]; [5]): 16%
- Population Healthy Nuclei (%) (U2OS [1]; [5]): 40%
- Population Hoechst High Intensity Objects (%) (U2OS [1]; [5]): 9%
- Population Membrane Permeable-Phenotype (%) (U2OS [1]; [5]): 28%
- Population Mitochondria Different-Phenotype (%) (U2OS [1]; [5]): 53%
- Population Mitotic Cells (%) (U2OS [1]; [5]): 77%
- Population Normal (%) (U2OS [1]; [5]): 90%
- Population Pyknosed Nuclei (%) (U2OS [1]; [5]): 42%
- Population Tubulin-Different-Phenotype (%) (U2OS [1]; [5]): 70%
- Total Cell Count (U2OS [1]; [5]): 190
- Population Apoptotic (%) (U2OS [1]; [6]): 11%
- Population Fragmented Nuclei (%) (U2OS [1]; [6]): 26%
- Population Healthy Nuclei (%) (U2OS [1]; [6]): 42%
- Population Hoechst High Intensity Objects (%) (U2OS [1]; [6]): 16%
- Population Membrane Permeable-Phenotype (%) (U2OS [1]; [6]): 16%
- Population Mitochondria Different-Phenotype (%) (U2OS [1]; [6]): 51%
- Population Mitotic Cells (%) (U2OS [1]; [6]): 88%
- Population Normal (%) (U2OS [1]; [6]): 83%
- Population Pyknosed Nuclei (%) (U2OS [1]; [6]): 31%
- Population Tubulin-Different-Phenotype (%) (U2OS [1]; [6]): 66%
- Total Cell Count (U2OS [1]; [6]): 160
- Population Apoptotic (%) (U2OS [1]; [7]): 50%
- Population Fragmented Nuclei (%) (U2OS [1]; [7]): 9%
- Population Healthy Nuclei (%) (U2OS [1]; [7]): 85%
- Population Hoechst High Intensity Objects (%) (U2OS [1]; [7]): 1%
- Population Membrane Permeable-Phenotype (%) (U2OS [1]; [7]): 14%
- Population Mitochondria Different-Phenotype (%) (U2OS [1]; [7]): 11%
- Population Mitotic Cells (%) (U2OS [1]; [7]): 50%
- Population Normal (%) (U2OS [1]; [7]): 98%
- Population Pyknosed Nuclei (%) (U2OS [1]; [7]): 5%
- Population Tubulin-Different-Phenotype (%) (U2OS [1]; [7]): 17%
- Total Cell Count (U2OS [1]; [7]): 140
- Population Apoptotic (%) (U2OS [1]; [8]): 16%
- Population Fragmented Nuclei (%) (U2OS [1]; [8]): 14%
- Population Healthy Nuclei (%) (U2OS [1]; [8]): 81%
- Population Hoechst High Intensity Objects (%) (U2OS [1]; [8]): 8%
- Population Membrane Permeable-Phenotype (%) (U2OS [1]; [8]): 10%
- Population Mitochondria Different-Phenotype (%) (U2OS [1]; [8]): 21%
- Population Mitotic Cells (%) (U2OS [1]; [8]): 83%
- Population Normal (%) (U2OS [1]; [8]): 91%
- Population Pyknosed Nuclei (%) (U2OS [1]; [8]): 3%
- Population Tubulin-Different-Phenotype (%) (U2OS [1]; [8]): 19%
- Total Cell Count (U2OS [1]; [8]): 103
- Population Apoptotic (%) (U2OS [1]; [9]): 36%
- Population Fragmented Nuclei (%) (U2OS [1]; [9]): 8%
- Population Healthy Nuclei (%) (U2OS [1]; [9]): 27%
- Population Hoechst High Intensity Objects (%) (U2OS [1]; [9]): 19%
- Population Membrane Permeable-Phenotype (%) (U2OS [1]; [9]): 19%
- Population Mitochondria Different-Phenotype (%) (U2OS [1]; [9]): 68%
- Population Mitotic Cells (%) (U2OS [1]; [9]): 64%
- Population Normal (%) (U2OS [1]; [9]): 80%
- Population Pyknosed Nuclei (%) (U2OS [1]; [9]): 64%
- Population Tubulin-Different-Phenotype (%) (U2OS [1]; [9]): 55%
- Total Cell Count (U2OS [1]; [9]): 268
- Population Apoptotic (%) (U2OS [1]; [10]): 29%
- Population Fragmented Nuclei (%) (U2OS [1]; [10]): 18%
- Population Healthy Nuclei (%) (U2OS [1]; [10]): 23%
- Population Hoechst High Intensity Objects (%) (U2OS [1]; [10]): 21%
- Population Membrane Permeable-Phenotype (%) (U2OS [1]; [10]): 11%
- Population Mitochondria Different-Phenotype (%) (U2OS [1]; [10]): 57%
- Population Mitotic Cells (%) (U2OS [1]; [10]): 70%
- Population Normal (%) (U2OS [1]; [10]): 78%
- Population Pyknosed Nuclei (%) (U2OS [1]; [10]): 58%
- Population Tubulin-Different-Phenotype (%) (U2OS [1]; [10]): 48%
- Total Cell Count (U2OS [1]; [10]): 181
- Growth Rate (HEK-293T; [11]): 0
- Growth Rate (HEK-293T; [12]): 0
- Growth Rate (HEK-293T; [13]): 0
- Growth Rate (HEK-293T; [14]): 0
- Growth Rate (U2OS [2]; 0 h, replicate number 1, timepoint 0 hours): 0
- Growth Rate (U2OS [2]; [11]): 1
- Growth Rate (U2OS [2]; [12]): 1
- Growth Rate (U2OS [2]; [13]): 1
- Growth Rate (U2OS [2]; [14]): 1
